Test: Toxicity liver stage against HepG2, at 10uM
Type: cell-based
Parameters: test concentration 10 uM, cell line HepG2-A16-CD81EGFP
Conditions: human, HepG2-A16-CD81EGFP cells; read-out: INHIBITION
Outline: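 Uninfected HepG2-A16-CD81EGFP cells, 3 × 10^3 per well, 1536-well, plated on prespotted compound at 10 μM final, parasite-free screening media added to match infected plates; puromycin 10 μM positive, DMSO 0.5% negative; run in parallel with 48 h PbLuc assay at 37 °C, 5% CO2; viability by CellTiter-Glo luminescence, normalized to controls.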

Question: For `CN1CC=C(c2noc(CCC(=O)N3CCc4ccccc43)n2)CC1`, which cytotoxicity at 10 µM is on record?
Answer: 7.22%

Question: Which cytotoxicity at 10 µM does the source give for `COc1ccc(C2SCC(=O)Nc3n[nH]cc32)c(OC)c1OC` (stereo unspecified) here?
Answer: 4.68%

Question: With `Cn1c(=O)[nH]c(=O)n2c(CC(=O)Nc3ccccc3)cnc12` as the compound, how does the cytotoxicity at 10 µM read?
Answer: 5.81%

Question: For `Cc1cnn(CC(=O)N2CCC(c3ccn4nccc4n3)CC2)c1`, which cytotoxicity at 10 µM is on record?
Answer: 3.24%

Question: Which cytotoxicity at 10 µM does the source give for `CN(C)C(=O)C1CN(Cc2cccs2)CCN(S(C)(=O)=O)C1` (stereo unspecified) here?
Answer: -33.1%

Question: With `COc1ccc(CN(C)[C@@H]2CN(C(=O)c3cccn3C)C[C@H]2O)cc1` as the compound, how does the cytotoxicity at 10 µM read?
Answer: -21.5%

Question: Which cytotoxicity at 10 µM does the source give for `CC(C)(C)CN1CCCC12Cc1ccccc1CNC2=O` (stereo unspecified) here?
Answer: 22.1%

Question: For `Cc1ccc(CN(C)C(=O)NCC(C)(C)NS(C)(=O)=O)s1`, which cytotoxicity at 10 µM is on record?
Answer: -0.422%

Question: Which cytotoxicity at 10 µM does the source give for `COC(C)c1cccc(NCc2ccsc2)c1` (stereo unspecified) here?
Answer: -4.53%

Question: With `CCn1cnnc1CNC(=O)NC(c1ccc(OC)cc1)C1CC1` (stereo unspecified) as the compound, how does the cytotoxicity at 10 µM read?
Answer: 1.77%

Question: Which cytotoxicity at 10 µM does the source give for `O=C(c1ccc(-c2ccccc2)[nH]c1=O)N1CCN(C2CC2)CC1` here?
Answer: 9.8%

Question: With `CCc1cc(C)c(C(=O)N2CCCC(c3nnn[nH]3)C2)o1` (stereo unspecified) as the compound, how does the cytotoxicity at 10 µM read?
Answer: 1.02%

Question: With `Cc1nc(CN2CCCN(CC(=O)N(C)C(C)(C)C#N)CC2)no1` as the compound, how does the cytotoxicity at 10 µM read?
Answer: 9.5%

Question: Which cytotoxicity at 10 µM does the source give for `N#Cc1cc(Cl)ccc1N1CCOC(C(N)=O)C1` (stereo unspecified) here?
Answer: 11.7%

Question: Which cytotoxicity at 10 µM does the source give for `CCCn1nnnc1CSc1nccn1C` here?
Answer: -3.39%

Question: Which cytotoxicity at 10 µM does the source give for `CN1CCN(C(C)(C)CNC(=O)C2CCCN2S(C)(=O)=O)CC1` (stereo unspecified) here?
Answer: 7.45%

Question: With `CC(CS(C)(=O)=O)N(C(=O)CCc1ccsc1)C1CC1` (stereo unspecified) as the compound, how does the cytotoxicity at 10 µM read?
Answer: 1.97%

Question: With `CC(C)c1ncc2c(n1)CN(Cc1ccc3c(c1)OCCO3)CC2` as the compound, how does the cytotoxicity at 10 µM read?
Answer: -0.996%

Question: With `CC(=O)N1Cc2ccccc2CC1C(=O)Nc1ccc(C)cn1` (stereo unspecified) as the compound, how does the cytotoxicity at 10 µM read?
Answer: -0.147%

Question: For `Cc1cnn(CCNCCCOc2ccc3c(c2)OCO3)c1`, which cytotoxicity at 10 µM is on record?
Answer: -3.6%

Question: With `Cc1ccc(NC(=O)CCC2CC2)cc1N1CCOC1=O` as the compound, how does the cytotoxicity at 10 µM read?
Answer: 3.86%

Question: For `CN1CCC(N(CCc2ccccc2)C(=O)c2ccoc2)CC1`, which cytotoxicity at 10 µM is on record?
Answer: -5.42%

Question: Which cytotoxicity at 10 µM does the source give for `CN(C)C(C(=O)N1CC(c2ccccn2)C1)c1cccc(F)c1` (stereo unspecified) here?
Answer: -0.95%

Question: With `Nc1nc(CNc2nccc(CCC(F)(F)F)n2)cs1` as the compound, how does the cytotoxicity at 10 µM read?
Answer: -2.38%

Question: For `CC(=O)N1CCC(Oc2ccc(Cl)cc2C(=O)N2CCCO2)CC1`, which cytotoxicity at 10 µM is on record?
Answer: 15.3%

Question: Which cytotoxicity at 10 µM does the source give for `COc1ncccc1C(=O)N1CCC(c2nc3c(C)cccc3[nH]2)CC1` here?
Answer: 11.7%

Question: With `O=C(CCc1ccco1)N1CCc2[nH]nc(COc3ccccc3)c2C1` as the compound, how does the cytotoxicity at 10 µM read?
Answer: 0.86%

Question: Which cytotoxicity at 10 µM does the source give for `Cc1cccc(SC2CCN(C(=O)CCCS(N)(=O)=O)CC2)c1` here?
Answer: -6.01%

Question: With `CCn1c(C2CCN(C(=O)c3cc(C4CC4)on3)CC2)nn(C)c1=O` as the compound, how does the cytotoxicity at 10 µM read?
Answer: -5.82%

Question: Which cytotoxicity at 10 µM does the source give for `CSCCC(O)C(=O)N1CCCN(Cc2ccc(F)cc2)CC1` (stereo unspecified) here?
Answer: 5.14%

Question: For `COc1ccccc1-n1cc(C(=O)NCCn2nc(C)nc2C)cn1`, which cytotoxicity at 10 µM is on record?
Answer: 9.27%

Question: For `CS(=O)(=O)c1ccc(CN2CCCCC2c2ccc(F)cc2)cc1` (stereo unspecified), which cytotoxicity at 10 µM is on record?
Answer: 6.04%

Question: With `Cc1nn(C)c(C)c1CCC(=O)NCc1csc(N2CCCC2)n1` as the compound, how does the cytotoxicity at 10 µM read?
Answer: -4.55%

Question: Which cytotoxicity at 10 µM does the source give for `CCN1CCN(S(=O)(=O)c2cnc(NC(C)=O)s2)CC1` here?
Answer: 1.37%

Question: Which cytotoxicity at 10 µM does the source give for `CCOc1ccc(-c2cc(CCN)ccc2OC)cc1` here?
Answer: 1.63%

Question: Which cytotoxicity at 10 µM does the source give for `Cc1nnsc1C(=O)N1CCC2(CC1)c1nc[nH]c1CCN2CC(C)C` here?
Answer: 26.3%

Question: Which cytotoxicity at 10 µM does the source give for `Cc1nn(-c2ccccc2)c2c1C(c1ccc(C(=O)O)cc1)CC(=O)N2` (stereo unspecified) here?
Answer: 10.6%

Question: For `CC(C)(C)c1nnc(CN2CCCC2Cn2cncn2)o1` (stereo unspecified), which cytotoxicity at 10 µM is on record?
Answer: -4.04%

Question: For `COc1c(C)cnc(CN2CCC(C(=O)N(C)C)CC2)c1C`, which cytotoxicity at 10 µM is on record?
Answer: -12.6%

Question: For `Cc1nc(-c2nnc[nH]2)sc1C(=O)N(Cc1cccnc1)C1CC1`, which cytotoxicity at 10 µM is on record?
Answer: -5.79%

Question: Which cytotoxicity at 10 µM does the source give for `Cc1ccc(C(=O)N2CCN(CCc3cccs3)CC2)c(=O)[nH]1` here?
Answer: -3.94%

Question: Which cytotoxicity at 10 µM does the source give for `c1ccc(-c2nc(CN3CCCC3Cn3cncn3)cs2)cc1` (stereo unspecified) here?
Answer: -14%

Question: For `CCN1CCN(C2CCN(Cc3c(C)noc3C)CC2)C1=O`, which cytotoxicity at 10 µM is on record?
Answer: -7.85%

Question: For `c1ccc(-c2nnc(CNCCn3cccn3)o2)cc1`, which cytotoxicity at 10 µM is on record?
Answer: -10.7%

Question: For `Cc1ccsc1CNC(=O)Cc1c(C)nc2c(c1C)c(=O)[nH]n2C`, which cytotoxicity at 10 µM is on record?
Answer: -0.168%

Question: With `CC(C)Nc1nc2c(cc1C(=O)NCC1CC1)CCNCC2` as the compound, how does the cytotoxicity at 10 µM read?
Answer: -5.42%

— ChEMBL document CHEMBL4513216, “Probing the Open Global Health Chemical Diversity Library for Multistage-Active Starting Points for Next-Generation Antimalarials” (ACS Infect Dis, 2020)
